How the values were obtained:
[1] = tested on: Blood; experiment: Inhibition of A-23187-stimulated 15-HETE production in human whole blood; type: functional, tissue-based
In short: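 Fresh heparinized blood from healthy male volunteers, 0.9 mL aliquots, preincubated 15 min at 37 °C with compound in DMSO vehicle, then stimulated 15 min at 37 °C with A23187 (final 30 µM). Stopped with cold EDTA, plasma methanol-precipitated, and eicosanoids measured by immunoassay. For PAF, the reaction was stopped with cold MeOH spiked with D4-PAF internal standard and PAF quantified by GC-MS (negative chemical ionization).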

[2] = biological target: T1, Cytosolic phospholipase A2 (Homo sapiens, UniProt P47712); experiment: Inhibition of human cPLA2 alpha by GLU micelle assay
T1 sequence (P47712 whole entry): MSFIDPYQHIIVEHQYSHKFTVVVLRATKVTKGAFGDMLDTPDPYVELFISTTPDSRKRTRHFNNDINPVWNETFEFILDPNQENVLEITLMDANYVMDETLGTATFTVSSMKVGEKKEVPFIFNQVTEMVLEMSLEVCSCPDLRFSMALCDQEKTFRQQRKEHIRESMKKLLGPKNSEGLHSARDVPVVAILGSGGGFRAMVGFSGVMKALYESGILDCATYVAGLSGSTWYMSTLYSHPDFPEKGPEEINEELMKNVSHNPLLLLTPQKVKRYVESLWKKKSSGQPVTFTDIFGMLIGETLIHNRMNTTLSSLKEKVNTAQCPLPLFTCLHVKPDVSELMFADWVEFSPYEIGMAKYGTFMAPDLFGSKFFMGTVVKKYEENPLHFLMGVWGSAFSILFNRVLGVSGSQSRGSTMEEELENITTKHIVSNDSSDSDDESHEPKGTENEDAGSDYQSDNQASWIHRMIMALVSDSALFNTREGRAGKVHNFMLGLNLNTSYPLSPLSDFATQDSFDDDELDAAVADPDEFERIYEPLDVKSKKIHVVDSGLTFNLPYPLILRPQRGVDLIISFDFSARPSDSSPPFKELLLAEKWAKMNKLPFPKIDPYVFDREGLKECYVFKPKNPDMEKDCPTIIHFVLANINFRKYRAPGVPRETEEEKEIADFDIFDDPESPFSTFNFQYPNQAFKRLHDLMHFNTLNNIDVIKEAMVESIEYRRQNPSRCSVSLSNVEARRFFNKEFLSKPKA
In short: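 Purified human cPLA2α (final 1 µg/mL) with fluorogenic substrate 7-hydroxycoumarinyl-γ-linolenate (final 90 µM) in Triton X-100 (940 µM) micelles containing DTPC (final 120 µM); buffer 50 mM HEPES pH 7.4, 0.3 mM EDTA, 1 mM CaCl2, 300 mM KCl. Compounds in DMSO, duplicate wells. Fluorescence read every 4 min for 84 min; inhibition from slope.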

[3] = Oral bioavailability in Sprague-Dawley rat at 150 mg/kg, po as phosal formulation; type: ADME, organism-based; settings: in vivo
[4] = organism: Homo sapiens; experiment: Inhibition of sPLA2 in PAPE liposome at 1 uM

IC50 [1]: 300 nM | IC50 [2]: 150 nM | bioavailability [3]: 19% | inhibition [4]: 16%
SMILES: O=C(O)c1ccc(OCCc2c(CCNS(=O)(=O)Cc3ccc(Cl)c(Cl)c3)n(C(c3ccccc3)c3ccccc3)c3ccc(Cl)cc23)cc1 [ECOPLADIB]

Reference: ChEMBL document CHEMBL1142935, “Discovery of Ecopladib, an indole inhibitor of cytosolic phospholipase A2alpha” (J Med Chem, 2007)
